Active and inactive are the calls of the source. No cut-off for these calls is given here. Square brackets hold non-standard residues; d marks the D form. Peptide text beside a SMILES is read from it. Abu = CC[C@H](N)C(=O)O
Legend:
[1] = test system: HUVEC; experiment: Antiangiogenic activity in human HUVEC cells assessed as inhibition of cell adhesion at 100 uM upto 3 hrs by migration assay; type: functional
Method in brief: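 HUVEC (passages 2–7, EGM-2, 37°C, 5% CO2) seeded at 25,000 cells/well in single-compartment impedance E-plates with or without peptide at 100 μM; adhesion tracked as change in cell index amplitude over 3 hours. Two biological replicates, each the mean of three same-plate technical replicates; expressed as percent inhibition relative to vehicle control.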

[2] = test system: HUVEC; experiment: Antiangiogenic activity in human HUVEC cells assessed as inhibition of cell proliferation at 100 uM after 72 hrs by WST-1-based colorimetric assay; type: functional
Method in brief: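 HUVEC (passages 2–7) plated at 2000 cells/well, peptide 100 μM added in fully supplemented medium to adherent cells for 72 hours; WST-1 then applied in serum-free medium for four hours and absorbance read at 450 nm. Two biological replicates, each mean of three technical replicates; percent inhibition relative to vehicle control.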

[3] = test system: HUVEC; experiment: Antiangiogenic activity in human HUVEC cells assessed as inhibition of cell migration at 50 uM; type: functional
Method in brief: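 Real-time impedance migration: upper chamber coated with fibronectin (20μg/ml), 45,000 HUVEC/well (passages 2–7) added with or without peptide at 50 μM; fully supplemented medium below as chemoattractant; migration read as cell index from sensors under porous membrane. Duplicate experiments, each averaging three same-plate replicates; percent inhibition versus vehicle control.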

[4] = test system: HUVEC; experiment: Antiangiogenic activity in human HUVEC cells assessed as inhibition of tube structure formation at 100 uM relative to control; type: functional, cell-based
Method in brief: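 Wells coated with reduced growth factor basement membrane matrix, gelled 30 minutes at 37 °C; HUVEC seeded on gel at 15,000 cells/well with or without peptide (100 μM), control receiving equal DMSO vehicle. Incubated overnight at 37 °C, 5% CO2; tube structures imaged by camera on inverted microscope.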

Compound	inhibition at 100 µM [1]	inhibition at 100 µM [2]	inhibition at 50 µM [3]	inhibition [4]
CC[C@H](NC(=O)[C@@H](NC(=O)[C@H](CC(N)=O)NC(=O)[C@H](CC(N)=O)NC(=O)[C@@H](NC(=O)[C@H](CC(N)=O)NC(=O)[C@H](CC)NC(=O)[C@@H](N)Cc1ccccc1)[C@@H](C)CC)C(C)C)C(=O)N[C@@H](CC(N)=O)C(=O)O (H-F[Abu]NINNV[Abu]N-OH)	77.5%	20.6%	40.4%	–
CC[C@H](NC(=O)[C@@H](NC(=O)[C@H](CC(N)=O)NC(=O)[C@H](CC(N)=O)NC(=O)[C@@H](NC(=O)[C@@H](N)CC(N)=O)[C@@H](C)CC)C(C)C)C(=O)N[C@@H](CC(N)=O)C(=O)N[C@@H](Cc1ccccc1)C(=O)O (H-NINNV[Abu]NF-OH)	70.8%	24.2%	31.6%	–
CC[C@H](NC(=O)[C@H](Cc1ccccc1)NC(=O)[C@H](C)NC(=O)[C@H](Cc1ccccc1)NC(=O)[C@@H]1CCCN1C(=O)[C@H](CCSC)NC(=O)[C@@H](NC(=O)[C@H](CO)NC(=O)[C@H](Cc1ccccc1)NC(=O)[C@H](CCCNC(=N)N)NC(=O)[C@H](CCCNC(=N)N)NC(=O)[C@@H](N)CC(C)C)[C@@H](C)O)C(=O)N[C@@H](CC(N)=O)C(=O)N[C@H](C(=O)N[C@@H](CC(N)=O)C(=O)N[C@@H](CC(N)=O)C(=O)N[C@H](C(=O)N[C@@H](CC)C(=O)N[C@@H](CC(N)=O)C(=O)N[C@@H](Cc1ccccc1)C(=O)O)C(C)C)[C@@H](C)CC (H-LRRFSTMPFAF[Abu]NINNV[Abu]NF-OH)	98.3%	63.6%	99.6%	–
H-LRRFSTMPFMFVNINNVVNF-OH	95.1%	62.2%	98.8%	Active
H-LRRFSTMPFMF-OH	-2.6%	2.97%	-14.2%	–
H-LRRFSTMPFMFTNINNVTNF-OH	98.7%	59.1%	96.1%	–
H-LRRFSTMP-OH	-0.14%	7.02%	-20.1%	Active
CC[C@H](NC(=O)[C@H](C)NC(=O)[C@H](CCSC)NC(=O)[C@H](Cc1ccccc1)NC(=O)[C@@H]1CCCN1C(=O)[C@H](CCSC)NC(=O)[C@@H](NC(=O)[C@H](CO)NC(=O)[C@H](Cc1ccccc1)NC(=O)[C@H](CCCNC(=N)N)NC(=O)[C@H](CCCNC(=N)N)NC(=O)[C@@H](N)CC(C)C)[C@@H](C)O)C(=O)N[C@@H](CC(N)=O)C(=O)N[C@H](C(=O)N[C@@H](CC(N)=O)C(=O)N[C@@H](CC(N)=O)C(=O)N[C@H](C(=O)N[C@@H](CC)C(=O)N[C@@H](CC(N)=O)C(=O)N[C@@H](Cc1ccccc1)C(=O)O)C(C)C)[C@@H](C)CC (H-LRRFSTMPFMA[Abu]NINNV[Abu]NF-OH)	99.3%	65.1%	99.6%	–
CC[C@H](C)[C@H](NC(=O)[C@H](CC(N)=O)NC(=O)[C@H](CS)NC(=O)[C@H](Cc1ccccc1)NC(=O)[C@H](CCSC)NC(=O)[C@H](Cc1ccccc1)NC(=O)[C@@H]1CCCN1C(=O)[C@H](CCSC)NC(=O)[C@@H](NC(=O)[C@H](CO)NC(=O)[C@H](Cc1ccccc1)NC(=O)[C@H](CCCNC(=N)N)NC(=O)[C@H](CCCNC(=N)N)NC(=O)[C@@H](N)CC(C)C)[C@@H](C)O)C(=O)N[C@@H](CC(N)=O)C(=O)N[C@@H](CC(N)=O)C(=O)N[C@H](C(=O)N[C@@H](CS)C(=O)N[C@@H](CC(N)=O)C(=O)N[C@@H](Cc1ccccc1)C(=O)O)C(C)C (H-LRRFSTMPFMFCNINNVCNF-OH)	96.2%	67.5%	91%	–
H-LNRFSTMPF-OH	0.32%	6.35%	-16.1%	–
CC[C@H](NC(=O)[C@H](Cc1ccccc1)NC(=O)[C@H](CCSC)NC(=O)[C@H](Cc1ccccc1)NC(=O)[C@@H]1CCCN1C(=O)[C@H](CCSC)NC(=O)[C@@H](NC(=O)[C@H](CO)NC(=O)[C@H](Cc1ccccc1)NC(=O)[C@H](CCCNC(=N)N)NC(=O)[C@H](CCCNC(=N)N)NC(=O)[C@@H](N)CC(C)C)[C@@H](C)O)C(=O)N[C@@H](CC(N)=O)C(=O)N[C@H](C(=O)N[C@@H](CC(N)=O)C(=O)N[C@@H](CC(N)=O)C(=O)N[C@H](C(=O)N[C@@H](CC)C(=O)N[C@@H](CC(N)=O)C(=O)N[C@@H](Cc1ccccc1)C(=O)O)C(C)C)[C@@H](C)CC (H-LRRFSTMPFMF[Abu]NINNV[Abu]NF-OH)	98.5%	69.7%	97%	–
CC[C@H](NC(=O)[C@@H](N)Cc1ccccc1)C(=O)N[C@@H](CC(N)=O)C(=O)N[C@H](C(=O)N[C@@H](CC(N)=O)C(=O)O)[C@@H](C)CC (H-F[Abu]NIN-OH)	3.45%	8.17%	-23.7%	–
H-LRRFSTMPFMFININNVINF-OH	98.6%	73.2%	92.9%	–
CC[C@H](NC(=O)[C@H](Cc1ccccc1)NC(=O)[C@H](CCSC)NC(=O)[C@H](Cc1ccccc1)NC(=O)[C@@H]1CCCN1C(=O)[C@H](CCSC)NC(=O)[C@@H](NC(=O)[C@@H](N)CO)[C@@H](C)O)C(=O)N[C@@H](CC(N)=O)C(=O)N[C@H](C(=O)N[C@@H](CC(N)=O)C(=O)N[C@@H](CC(N)=O)C(=O)N[C@H](C(=O)N[C@@H](CC)C(=O)N[C@@H](CC(N)=O)C(=O)N[C@@H](Cc1ccccc1)C(=O)O)C(C)C)[C@@H](C)CC (H-STMPFMF[Abu]NINNV[Abu]NF-OH)	6.82%	13.8%	-24.5%	–
CC[C@H](NC(=O)[C@H](Cc1ccccc1)NC(=O)[C@H](CCSC)NC(=O)[C@@H](N)Cc1ccccc1)C(=O)N[C@@H](CC(N)=O)C(=O)N[C@H](C(=O)N[C@@H](CC(N)=O)C(=O)N[C@@H](CC(N)=O)C(=O)N[C@H](C(=O)N[C@@H](CC)C(=O)N[C@@H](CC(N)=O)C(=O)N[C@@H](Cc1ccccc1)C(=O)O)C(C)C)[C@@H](C)CC (H-FMF[Abu]NINNV[Abu]NF-OH)	66.2%	28.3%	-16.6%	–
H-LRRFSTMPFMFGNINNVGNF-OH	97.8%	25.7%	87.9%	–
H-LRRFSTMPFMFANINNVANF-OH	98.2%	48.6%	99.6%	–
CC[C@H](C)[C@H](NC(=O)[C@H](CC(N)=O)NC(=O)[C@@H](NC(=O)[C@H](Cc1ccccc1)NC(=O)[C@H](C)NC(=O)[C@H](Cc1ccccc1)NC(=O)[C@@H]1CCCN1C(=O)[C@H](CCSC)NC(=O)[C@@H](NC(=O)[C@H](CO)NC(=O)[C@H](Cc1ccccc1)NC(=O)[C@H](CCCNC(=N)N)NC(=O)[C@H](CCCNC(=N)N)NC(=O)[C@@H](N)CC(C)C)[C@@H](C)O)[C@@H](C)CC)C(=O)N[C@@H](CC(N)=O)C(=O)N[C@@H](CC(N)=O)C(=O)N[C@H](C(=O)N[C@H](C(=O)N[C@@H](CC(N)=O)C(=O)N[C@@H](Cc1ccccc1)C(=O)O)[C@@H](C)CC)C(C)C	94.8%	46.6%	69.3%	Active
H-LRRFSTMPFMFSNINNVSNF-OH	98%	50.5%	92.6%	–
CC[C@H](NC(=O)[C@H](Cc1ccccc1)NC(=O)[C@H](CCSC)NC(=O)[C@H](C)NC(=O)[C@@H]1CCCN1C(=O)[C@H](CCSC)NC(=O)[C@@H](NC(=O)[C@H](CO)NC(=O)[C@H](Cc1ccccc1)NC(=O)[C@H](CCCNC(=N)N)NC(=O)[C@H](CCCNC(=N)N)NC(=O)[C@@H](N)CC(C)C)[C@@H](C)O)C(=O)N[C@@H](CC(N)=O)C(=O)N[C@H](C(=O)N[C@@H](CC(N)=O)C(=O)N[C@@H](CC(N)=O)C(=O)N[C@H](C(=O)N[C@@H](CC)C(=O)N[C@@H](CC(N)=O)C(=O)N[C@@H](Cc1ccccc1)C(=O)O)C(C)C)[C@@H](C)CC (H-LRRFSTMPAMF[Abu]NINNV[Abu]NF-OH)	95.6%	65.4%	99.8%	–

From ChEMBL document CHEMBL1828610, “Novel peptide-specific quantitative structure-activity relationship (QSAR) analysis applied to collagen IV peptides with antiangiogenic activity” (2011)
